ChEMBL document CHEMBL4689842, “EUbOPEN Chemogenomics Library wave 1” (2021)

System: U2OS
Test: Multiplex assay against U2OS
Format: toxicity, cell-based
Conditions: human
Outline: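 Four dyes were applied at seeding to live cells: Hoechst33342, BioTracker Green Microtubule Cytoskeleton Dye, MitoTracker Red and Annexin V Alexa Fluor 680. Imaging after compound addition used a CQ1 microscope at 37°C and 5% CO2. CellPathfinder machine-learning gating then sorted cells into Hoechst high-intensity objects or normal cells, normal cells into healthy, pyknosed or fragmented nuclei, and pyknosed cells into mitotic or apoptotic, with tubulin, mitochondrial-mass and membrane-permeability phenotypes given as per cents of healthy-nucleus cells.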

[1] = 12 h, 1 µM, compound concentration 1 uM, replicate 1
[2] = 12 h, 1 µM, compound concentration 1 uM, replicate 2
[3] = 12 h, 10 µM, compound concentration 10 uM, replicate 1
[4] = 12 h, 10 µM, compound concentration 10 uM, replicate 2
[5] = 24 h, 1 µM, compound concentration 1 uM, replicate 1
[6] = 24 h, 1 µM, compound concentration 1 uM, replicate 2
[7] = 24 h, 10 µM, compound concentration 10 uM, replicate 1
[8] = 24 h, 10 µM, compound concentration 10 uM, replicate 2
[9] = 48 h, 1 µM, compound concentration 1 uM, replicate 1
[10] = 48 h, 1 µM, compound concentration 1 uM, replicate 2
[11] = 48 h, 10 µM, compound concentration 10 uM, replicate 1
[12] = 48 h, 10 µM, compound concentration 10 uM, replicate 2

`O=C(Nc1ccc(-n2nc(-c3cccnc3)cc2C(F)(F)F)cn1)c1ccc(-c2ccccc2)c(F)c1` [BI 2049] was tested, and the “Population Apoptotic (%)” value [1] was 63%, the “Population Fragmented Nuclei (%)” value [1] was 12% and the “Population Healthy Nuclei (%)” value [1] was 74%. The “Population Hoechst High Intensity Objects (%)” value [1] was 12%, the “Population Membrane Permeable-Phenotype (%)” value [1] was 6% and the “Population Mitochondria Different-Phenotype (%)” value [1] was 10%. The “Population Mitotic Cells (%)” value [1] was 36%, the “Population Normal (%)” value [1] was 87% and the “Population Pyknosed Nuclei (%)” value [1] was 12%. The “Population Tubulin-Different-Phenotype (%)” value [1] was 12%, the “Total Cell Count” value [1] was 99 and the “Population Apoptotic (%)” value [2] was 50%. For the same compound, the “Population Fragmented Nuclei (%)” value [2] was 4%, the “Population Healthy Nuclei (%)” value [2] was 85% and the “Population Hoechst High Intensity Objects (%)” value [2] was 8%. The “Population Membrane Permeable-Phenotype (%)” value [2] was 3%, the “Population Mitochondria Different-Phenotype (%)” value [2] was 7% and the “Population Mitotic Cells (%)” value [2] was 50%. The “Population Normal (%)” value [2] was 91%, the “Population Pyknosed Nuclei (%)” value [2] was 9% and the “Population Tubulin-Different-Phenotype (%)” value [2] was 44%. The “Total Cell Count” value [2] was 69, the “Population Apoptotic (%)” value [3] was 30% and the “Population Fragmented Nuclei (%)” value [3] was 13%. The “Population Healthy Nuclei (%)” value [3] was 69%, the “Population Hoechst High Intensity Objects (%)” value [3] was 9% and the “Population Membrane Permeable-Phenotype (%)” value [3] was 6%. The “Population Mitochondria Different-Phenotype (%)” value [3] was 24%, the “Population Mitotic Cells (%)” value [3] was 70% and the “Population Normal (%)” value [3] was 90%. The “Population Pyknosed Nuclei (%)” value [3] was 17%, the “Population Tubulin-Different-Phenotype (%)” value [3] was 35% and the “Total Cell Count” value [3] was 129. The “Population Apoptotic (%)” value [4] was 0%, the “Population Fragmented Nuclei (%)” value [4] was 18% and the “Population Healthy Nuclei (%)” value [4] was 81%. For the same compound, the “Population Hoechst High Intensity Objects (%)” value [4] was 6%, the “Population Membrane Permeable-Phenotype (%)” value [4] was 4% and the “Population Mitochondria Different-Phenotype (%)” value [4] was 12%. For the same compound, the “Population Mitotic Cells (%)” value [4] was 0%, the “Population Normal (%)” value [4] was 93% and the “Population Pyknosed Nuclei (%)” value [4] was 0%. The “Population Tubulin-Different-Phenotype (%)” value [4] was 8%, the “Total Cell Count” value [4] was 65 and the “Population Apoptotic (%)” value [5] was 60%. The “Population Fragmented Nuclei (%)” value [5] was 8%, the “Population Healthy Nuclei (%)” value [5] was 79% and the “Population Hoechst High Intensity Objects (%)” value [5] was 5%. The “Population Membrane Permeable-Phenotype (%)” value [5] was 3%, the “Population Mitochondria Different-Phenotype (%)” value [5] was 6% and the “Population Mitotic Cells (%)” value [5] was 40%. The “Population Normal (%)” value [5] was 94%, the “Population Pyknosed Nuclei (%)” value [5] was 11% and the “Population Tubulin-Different-Phenotype (%)” value [5] was 13%. For the same compound, the “Total Cell Count” value [5] was 136, the “Population Apoptotic (%)” value [6] was 25% and the “Population Fragmented Nuclei (%)” value [6] was 7%. The “Population Healthy Nuclei (%)” value [6] was 83%, the “Population Hoechst High Intensity Objects (%)” value [6] was 7% and the “Population Membrane Permeable-Phenotype (%)” value [6] was 4%. For the same compound, the “Population Mitochondria Different-Phenotype (%)” value [6] was 9%, the “Population Mitotic Cells (%)” value [6] was 75% and the “Population Normal (%)” value [6] was 92%. The “Population Pyknosed Nuclei (%)” value [6] was 8%, the “Population Tubulin-Different-Phenotype (%)” value [6] was 37% and the “Total Cell Count” value [6] was 96. The “Population Apoptotic (%)” value [7] was 34%, the “Population Fragmented Nuclei (%)” value [7] was 10% and the “Population Healthy Nuclei (%)” value [7] was 71%. For the same compound, the “Population Hoechst High Intensity Objects (%)” value [7] was 5%, the “Population Membrane Permeable-Phenotype (%)” value [7] was 6% and the “Population Mitochondria Different-Phenotype (%)” value [7] was 21%. For the same compound, the “Population Mitotic Cells (%)” value [7] was 65%, the “Population Normal (%)” value [7] was 94% and the “Population Pyknosed Nuclei (%)” value [7] was 18%. For the same compound, the “Population Tubulin-Different-Phenotype (%)” value [7] was 19%, the “Total Cell Count” value [7] was 135 and the “Population Apoptotic (%)” value [8] was 0%. The “Population Fragmented Nuclei (%)” value [8] was 11%, the “Population Healthy Nuclei (%)” value [8] was 84% and the “Population Hoechst High Intensity Objects (%)” value [8] was 3%. For the same compound, the “Population Membrane Permeable-Phenotype (%)” value [8] was 4%, the “Population Mitochondria Different-Phenotype (%)” value [8] was 13% and the “Population Mitotic Cells (%)” value [8] was 100%. For the same compound, the “Population Normal (%)” value [8] was 96%, the “Population Pyknosed Nuclei (%)” value [8] was 3% and the “Population Tubulin-Different-Phenotype (%)” value [8] was 10%. The “Total Cell Count” value [8] was 82, the “Population Apoptotic (%)” value [9] was 33% and the “Population Fragmented Nuclei (%)” value [9] was 9%. For the same compound, the “Population Healthy Nuclei (%)” value [9] was 82%, the “Population Hoechst High Intensity Objects (%)” value [9] was 5% and the “Population Mitochondria Different-Phenotype (%)” value [9] was 12%. The “Population Mitotic Cells (%)” value [9] was 66%, the “Population Normal (%)” value [9] was 94% and the “Population Pyknosed Nuclei (%)” value [9] was 7%. The “Population Tubulin-Different-Phenotype (%)” value [9] was 10%, the “Total Cell Count” value [9] was 200 and the “Population Apoptotic (%)” value [10] was 22%. The “Population Fragmented Nuclei (%)” value [10] was 2%, the “Population Healthy Nuclei (%)” value [10] was 91% and the “Population Hoechst High Intensity Objects (%)” value [10] was 3%. The “Population Membrane Permeable-Phenotype (%)” value [10] was 1%, the “Population Mitochondria Different-Phenotype (%)” value [10] was 10% and the “Population Mitotic Cells (%)” value [10] was 77%. The “Population Normal (%)” value [10] was 96%, the “Population Pyknosed Nuclei (%)” value [10] was 6% and the “Population Tubulin-Different-Phenotype (%)” value [10] was 41%. The “Total Cell Count” value [10] was 146, the “Population Apoptotic (%)” value [11] was 63% and the “Population Fragmented Nuclei (%)” value [11] was 8%. The “Population Healthy Nuclei (%)” value [11] was 74%, the “Population Hoechst High Intensity Objects (%)” value [11] was 3% and the “Population Membrane Permeable-Phenotype (%)” value [11] was 7%. For the same compound, the “Population Mitochondria Different-Phenotype (%)” value [11] was 13%, the “Population Mitotic Cells (%)” value [11] was 36% and the “Population Normal (%)” value [11] was 96%. The “Population Pyknosed Nuclei (%)” value [11] was 17%, the “Population Tubulin-Different-Phenotype (%)” value [11] was 11% and the “Total Cell Count” value [11] was 181. The “Population Apoptotic (%)” value [12] was 11%, the “Population Fragmented Nuclei (%)” value [12] was 7% and the “Population Healthy Nuclei (%)” value [12] was 85%. The “Population Hoechst High Intensity Objects (%)” value [12] was 2%, the “Population Membrane Permeable-Phenotype (%)” value [12] was 3% and the “Population Mitochondria Different-Phenotype (%)” value [12] was 11%. For the same compound, the “Population Mitotic Cells (%)” value [12] was 88%, the “Population Normal (%)” value [12] was 97% and the “Population Pyknosed Nuclei (%)” value [12] was 7%. The “Population Tubulin-Different-Phenotype (%)” value [12] was 6% and the “Total Cell Count” value [12] was 128.
